In the data set the test system is MS2 coat protein. Description: apparent Kd, MS2 coat protein; higher = weaker binding; RNA-MaP array; FMN 200 µM where present. The procedure, abridged: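 Binding was read on Illumina sequencing-chip clusters where stalled E. coli RNA polymerase had transcribed each design. A titration of SNAP-549-labelled MS2 coat protein began at 0.7 or 1.5 nM and doubled to 3 µM, once without ligand and once with constant ligand, in 100 mM Tris-HCl pH 7.5, 80 mM KCl, 4 mM MgCl2, BSA, DTT, yeast tRNA and Tween-20. The apparent Kd is the median of filtered per-cluster binding-curve fits, based on green signal normalised to red-channel RNA signal and control-cluster median Fmax.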

The mark [1] stands for this setting: designed as: OFF switch for flavin mononucleotide, no ligand.
Where [2] appears, read: ligand present: flavin mononucleotide, designed as: OFF switch for flavin mononucleotide.
Where [3] appears, read: designed as: ON switch for flavin mononucleotide, no ligand.
[4] abbreviates: ligand present: flavin mononucleotide, designed as: ON switch for flavin mononucleotide.

Data on 48 sequences can be found in the EternaBench riboswitch data.

A word on the apparent Kd: it is the concentration giving half-maximal binding under the conditions of the assay.

For the sequence “AUCAGCUCGUCAGGAUAUACGUCACUGCGUCAGCAGUGUGGUAACAUCACAUGAGGAUCACCCAUGUAGAAGGGACGAGCUGAU”, the “apparent Kd” value reads like this: under setting [1], 5.84 nM; under setting [2], 11.3 nM.
As for “CUUAUGUGAGGAUAUCAGUAGUAAAAAAAUAAAAUUACUACUGAGAAGGCACAUGAGGAUCACCCAUGUGUCUC”, the “apparent Kd” value stood at 20.4 nM under setting [1] and 22.2 nM under setting [2].
With “AGUAAGAUGCAGAAGGUGUCAGCGAGAGCUGCGACAUGAGGAUCACCCAUGUACACGUGAGUGUACAAGGAUAUGCAUCUUACA”, the “apparent Kd” value is 1090 nM under setting [3] and 431 nM under setting [4].
Regarding “CACGGUGAUGUAGGAUAUACGCUGGAAUACAGCGUAGAAGGACAUGAGGAUCACCCAUGUAAAGUGUCUCCGAAUAACACCGUG”, the “apparent Kd” value by setting is: under setting [1], 33.8 nM; under setting [2], 63.3 nM.
On to “GUCAGCUCGUGAGGAUAUACAUGUGCUGGAGACAGCACUAAUAGAAUCACAUGAGGAUCACCCAUGUAGAAGGCACGAGCUGAU”, for which the “apparent Kd” value by setting is: under setting [1], 17 nM; under setting [2], 41.2 nM.
“CCGCAAAUGCAGGAUAUCGUAUCGGAUACGAUACGAGAAGGGCGUACAUGAGGAUCACCCAUGUGUCCUAGCGG”: the “apparent Kd” value under setting [1] is 16.4 nM and the “apparent Kd” value under setting [2] stood at 23.3 nM.
With “GGUACCAUCACAGGAUAUGCUUUCCGUUGGGAAGCAGAAGGGUGUAACAUGAGGAUCACCCAUGUGGUGCCCGGGCGUGAGCCC”, the “apparent Kd” value is, setting by setting: under setting [3], 135 nM; under setting [4], 15.6 nM.
With “UCGAUGCUAGGAUAUACUAAUAAAACUACUGUAGUGUCUUCACAUGAGGAUCACCCAUGUAGAAGGAGCAUCUA”, the “apparent Kd” value reads like this: under setting [1], 28.3 nM; under setting [2], 21.8 nM.
For the sequence “GGACAUUUACAGAAGGGCAAUUUAUUUAUUGAUUAUUUAGUUCUGUUUUGCAGGAUAUGUAAUACAUGAGGAUCACCCAUGUCC”, the “apparent Kd” value under setting [3] came out at 188 nM and the “apparent Kd” value under setting [4] was 74 nM.
Turning to “UGUAUGUGGGCAGGAUAUACAUGAAUAUAUAUGAUGUAGUAUGAUGUAACAUGAGGAUCACCCAUGUAGAAGGGCCGGUGUAUG”, the “apparent Kd” value came out at 165 nM under setting [1] and 214 nM under setting [2].
With “GGUACUCAAAGAGUACCAAUACGAACAUGAGGAUCACCCAUGUAGGAUAUGCUACUCAAAGAGCAGCAGAAGGACAUGUGCCUA”, the “apparent Kd” value is 17.7 nM under setting [1] and 125 nM under setting [2].
With “UGAAAUCAUGUAGGAUAUGCAUGGCGAAGCUACGCAGAAGGACAUGAGGAUCACCCAUGUUAAAGCUACCGGAUACGGUGGCAA”, the “apparent Kd” value runs as follows: under setting [1], 192 nM; under setting [2], 156 nM.
In the case of “UCAUUUAAUACAGGAUAUGUUAGUAUACAGUAGAUUGGUUAUAACAUAAUAACAGAAGGGUAGAACAUGAGGAUCACCCAUGUA”, the “apparent Kd” value was 86 nM under setting [3] and 64.6 nM under setting [4].
Consider “AUGAGGUCAGGAUAUGCAUGGCGGGACUUGCGUCGUGGCGUGCAGAAGGGACAUGAGGAUCACCCAUGUGGACC”, for which the “apparent Kd” value by setting is: under setting [1], 36.4 nM; under setting [2], 39.5 nM.
Take “UGUCGGAGCAGAGGAUAUUACAUGAGGAUCACCCAUGUAUGAACCAAUAGCUGGAAACAGAAAUGUAAGAAGGCUGCUCCGACA”: the “apparent Kd” value under setting [1] worked out at 5.84 nM and the “apparent Kd” value under setting [2] stood at 21.2 nM.
With “AUGCAGCCACCACAGGAUAUACGUGGAUCGACAUGAGGAUCACCCAUGUAUAUCCUAAUAAUUGCGUAGAAGGGUGGUCGGCUGG”, the “apparent Kd” value is, setting by setting: under setting [3], 555 nM; under setting [4], 81.8 nM.
In the case of “GAGCCCGUCGAGGAUAUACACCAUAUAUGGCUUGUAGAAGGUGACACAUGAGGAUCACCCAUGUUUGUGGUACA”, the “apparent Kd” value was found to be 63.2 nM under setting [1] and 35 nM under setting [2].
On to “UUAAAUCGAAACAUGAGGAUCACCCAUGUGUUGUGAUUAAUAUAGGAUAUGUGUAUACUUUUAUGACAGAAGGAUGAUAAUACU”, for which the “apparent Kd” value reads like this: under setting [3], 12.3 nM; under setting [4], 10.7 nM.
On to “CUUUAAGUCGAGAAGGACAUGAGGAUCACCCAUGUAGGAUAUCGAUUAGCUUGCAUCCCGAGCCGCAUCGGUGUGACUGGUGGG”, for which the “apparent Kd” value is, setting by setting: under setting [3], 36.5 nM; under setting [4], 7.83 nM.
With “AACCGCGAUCGGCCUGGCACGUCGAGAAGGGUACGUGACCUGCUUUACAUGAGGAUCACCCAUGUACAGGAUAUCGAAUAGCCG”, the “apparent Kd” value by setting is: under setting [1], 6.2 nM; under setting [2], 6.68 nM.
On to “UUAUUGUAUGUAGGAUAUGCAUAUUAUUAUUAUGCAGAAGGACAUGAGGAUCACCCAUGUAUAUUAUUAUUAUAUAUUAUAUAU”, for which the “apparent Kd” value stood at 32.3 nM under setting [1] and 60.9 nM under setting [2].
On to “AGAAAGAAGCAAGGAUAUUGUAAGGUUAAUGUACAAGAAGGUGCUGUUUAUGUCUCUUAACAUGAGGAUCACCCAUGUUUUGGU”, for which the “apparent Kd” value runs as follows: under setting [3], 19.2 nM; under setting [4], 18.8 nM.
“AACCGACAUGAGGAUCACCCAUGUCAGGAUAUGGACUGACACCGAAAGAGUGGAGGAACCAGAAGGGACUGGGC”: the “apparent Kd” value was 32.4 nM under setting [1] and 69.5 nM under setting [2].
Take “UGGUUCAUGGGAGGAUAUGGGAUGAUAACAUGAGGAUCACCCAUGUUAAAGAUGCCGAGAGGCAACUAGAAGGCCCAUGAACCU”: the “apparent Kd” value under setting [3] was found to be 268 nM and the “apparent Kd” value under setting [4] stood at 61.7 nM.
With “CUAGUUGUCGCAGGAUAUGCCCGCUGGUUGGAGGCAGAAGGGUGACACCAAAUAUUAUACAUGAGGAUCACCCAUGUCGCCAGC”, the “apparent Kd” value by setting is: under setting [3], 21.4 nM; under setting [4], 20.6 nM.
On to “AAGUAGAUCCGAGGAUAUACAAUCUGGAAUCGGUACAUGAGGAUCACCCAUGUAGAAGGCGGAUCUACAGGUACUAAAGUACCA”, for which the “apparent Kd” value by setting is: under setting [1], 7.88 nM; under setting [2], 38.8 nM.
Consider “UUAUUUGUACAAGGAUAUCUAUUAUAUUCACAUCCUACAUGAGGAUCACCCAUGUUAUAUAUUUUAGAGAAGGUGUAUUGUCUG”, for which the “apparent Kd” value is, setting by setting: under setting [3], 29.9 nM; under setting [4], 35.3 nM.
For “AGGCGAGUAGGAUAUGCGUAUUUACAGGAAAGCUGGAUGGUACAUGAGGAUCACCCAUGUAGAAGGGCUCUGAA”, the “apparent Kd” value by setting is: under setting [1], 21.2 nM; under setting [2], 19.4 nM.
Regarding “GACAUACAUGAGGAUCACCCAUGUUCAAACGGGCAAGGAUAUGUGUGGAAACCAUACUAUACAGAAGGUGUCUGUC”, the “apparent Kd” value reads like this: under setting [3], 28.4 nM; under setting [4], 18.7 nM.
With “UUAUGUUUUGUAGGAUAUCAUAAGUUAUGUAUUAUAAUUGAAAUUUUGUUAUGAGAAGGACAUUUACAUGAGGAUCACCCAUGU”, the “apparent Kd” value by setting is: under setting [1], 13.6 nM; under setting [2], 9.96 nM.
The matching figures for “UAUGUAUUCGUAGGAUAUCCGUUGAGACCGUGUGGAGAAGGACGAACAUGAGGAUCACCCAUGUAUCAUGGUGUAGACAAUUUU”: 115 nM and 353 nM.
In the case of “UGGACCGAGCUAUCGGUUGACUCGGAGGAUAUGACAUGAGGAUCACCCAUGUGGGAUCUAAAUUGUCAGAAGGCUGGUUCUGGG”, the “apparent Kd” value by setting is: under setting [1], 675 nM; under setting [2], 229 nM.
For “AGCAUGUGAGGAUAUGUGAGCCUCAUCCGAAGGACGAGGGAAUAGAAGGCACAUGAGGAUCACCCAUGUGAUGA” the same measures were 27.3 nM and 74.3 nM.
The matching figures for “AGUCAUACAGGAUAUACAUGAGGAUCACCCAUGUAAAUCCUAAAAAGAAAAUCCUCAUGUAGAAGGGUAUGACA”: 13.6 nM and 9.24 nM.
Consider “AGCGGAGACAUGAGGAUCACCCAUGUCAGUGCCGGCGAUACCAGAAGGCCCGGCGGGCCUCGCCGGGAGGAUAUGGGUUCAACA”, for which the “apparent Kd” value reads like this: under setting [3], 13.1 nM; under setting [4], 8.39 nM.
With “UCAUCUUGUCGAGGAUAUAUUAACAUGACAUGAGACACAUGAGGAUCACCCAUGUAUUUUUUUUUAUAGAAGGCGACUAUAUGU”, the “apparent Kd” value by setting is: under setting [3], 32.6 nM; under setting [4], 52.9 nM.
On to “CGUAAGAUGCAGAAGGUGUUAGCUAGAGCUACGACAUGAGGAUCACCCAUGUACUAGAAACAGUACAAGGAUAUGCAUCUUACU”, for which the “apparent Kd” value is, setting by setting: under setting [3], 18.4 nM; under setting [4], 6.25 nM.
On to “GUCAGUGUGGUAGGAUAUCGAAACGGUCAGUUACGAGAAGGGCUACAUGAGGAUCACCCAUGUAUCCAGGAUCGGCUUACAGUA”, for which the “apparent Kd” value under setting [1] was 6.16 nM and the “apparent Kd” value under setting [2] turned out to be 6.27 nM.
Take “GUUGCAAAUGAGAAGGCGAUCAUGAAACAUGAUCGAGGAUAUCAUGUUUACAUGAGGAUCACCCAUGUAUGGGUAUAUUGCAGC”: the “apparent Kd” value by setting is: under setting [3], 402 nM; under setting [4], 22.2 nM.
As to “AGUUAAUAUCGAGGAUAUAAGUCUAGGACAUGAGGAUCACCCAUGUAUGUCUUAGAAGGCGAUAUUAACAGCAUGUUACAUGCA”, the “apparent Kd” value is, setting by setting: under setting [3], 28.3 nM; under setting [4], 6.89 nM.
For “GAUCGAAACACUCCUUACACUACAUGAGGAUCACCCAUGUAGCAGGAUAUCAUUGCUCCUCGCUGUGAGAAGGGCUACGGGCGA”, the “apparent Kd” value was found to be 7.3 nM under setting [1] and 14 nM under setting [2].
As to “AAGAUGUCUUGAGGAUAUCCAAAGGAAACCGCAGGAGAAGGCAGGACAUGAGGAUCACCCAUGUUGGGUUUAAUGCGAACAUAA”, the “apparent Kd” value came out at 102 nM under setting [1] and 342 nM under setting [2].
As for “AGUGUGUUAGGAUAUCGGAUAUGCUGGAGGAGGUGGAGUUACGAGAAGGAACAUGAGGAUCACCCAUGUAGGAC”, the “apparent Kd” value is 25.8 nM under setting [1] and 23.2 nM under setting [2].
For “AGGUGACAUGAGGAUCACCCAUGUAAGGAUAUACGGUUAGUGGAGAGUUGGAGGAGAGGUAGAAGGUACGGAGC”, the “apparent Kd” value was determined as 249 nM under setting [1] and 194 nM under setting [2].
Turning to “UUGGACGUCGUAGGAUACGUAGGAUAUUCCUACAUGAGGAUCACCCAUGUUGACAUGGAAGAAGGACAGAAGGACGAUGUCCAU”, the “apparent Kd” value under setting [3] turned out to be 71.6 nM and the “apparent Kd” value under setting [4] was found to be 4.95 nM.
Take “UUUGGGCCCUCAUCCCUCGACACAUGAGGAUCACCCAUGUGCAGAAGGUGGAGACCCGAGGUCGCCAAGGAUAUGCAAUGGGAC”: the “apparent Kd” value runs as follows: under setting [1], 15.8 nM; under setting [2], 10.2 nM.
For “GUCAGCUCGUGAGGAUAUACAUGUGCUGGAAACAGCACUAAUUAAAUCACAUGAGGAUCACCCAUGUAGAAGGCACGAGCUGAU”, the “apparent Kd” value is, setting by setting: under setting [1], 16.4 nM; under setting [2], 23.6 nM.
Consider “AAAAACGUAGGAUAUACAUGAAAAAAAAAAAAAAAAAAAAGACAUGAGGAUCACCCAUGUAGAAGGGCGAAAAA”, for which the “apparent Kd” value under setting [1] is 115 nM and the “apparent Kd” value under setting [2] turned out to be 104 nM.
